≈ marks a conversion by molar mass, not a printed value.
Columns and labels:
Type in all cases: functional, cell-based
[1] = system: A549; experiment: Cytotoxicity against human A549 cells after 4 days by modified propidium iodide staining-based fluorescence assay; details: A549, 96 h
In short: (§1)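 Cells cultured in RPMI 1640 with 10% fetal calf serum and 0.1 mg/mL gentamicin at 37 °C, 5% CO2. Cells from exponential cultures were trypsinized and plated at 4.000-20.000 cells/well by line. After 24 h recovery, compounds were added at five log-spaced concentrations (highest 100 μg/mL) for 4 days. Proliferation was read as DNA content with aqueous propidium iodide (7 μg/ml), fluorescence ex 530/em 620 nm. Points were run in triplicate.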

[2] = Cytotoxicity against human 1781L cells after 4 days by modified propidium iodide staining-based fluorescence assay; details: 96 h; in short: as §1
[3] = system: DU-145; experiment: Cytotoxicity against human DU145 cells after 4 days by modified propidium iodide staining-based fluorescence assay; details: DU-145, 96 h; in short: as §1
[4] = system: T-24; experiment: Cytotoxicity against human T24 cells after 4 days by modified propidium iodide staining-based fluorescence assay; details: T-24, 96 h; in short: as §1
[5] = Cytotoxicity against human RXF 486L cells after 4 days by modified propidium iodide staining-based fluorescence assay; details: 96 h; in short: as §1
[6] = system: HCT-116; experiment: Cytotoxicity against human HCT116 cells after 4 days by modified propidium iodide staining-based fluorescence assay; details: HCT-116, 96 h; in short: as §1
[7] = Cytotoxicity against human LXFA 289L cells after 4 days by modified propidium iodide staining-based fluorescence assay; details: 96 h; in short: as §1
[8] = Cytotoxicity against human MEXF 462NL cells after 4 days by modified propidium iodide staining-based fluorescence assay; details: 96 h; in short: as §1
[9] = Cytotoxicity against human PC3M cells after 4 days by modified propidium iodide staining-based fluorescence assay; details: PC-3M, 96 h; in short: as §1
[10] = Cytotoxicity against human GXF251L cells after 4 days by modified propidium iodide staining-based fluorescence assay; details: GXF 251L, 96 h; in short: as §1
[11] = Cytotoxicity against human 1752L cells after 4 days by modified propidium iodide staining-based fluorescence assay; details: 96 h; in short: as §1
[12] = system: MCF7; experiment: Cytotoxicity against human MCF7 cells after 4 days by modified propidium iodide staining-based fluorescence assay; details: MCF7, 96 h; in short: as §1
[13] = system: PANC-1; experiment: Cytotoxicity against human PANC1 cells after 4 days by modified propidium iodide staining-based fluorescence assay; details: PANC-1, 96 h; in short: as §1
[14] = Cytotoxicity against human MAXF 401NL cells after 4 days by modified propidium iodide staining-based fluorescence assay; details: 96 h; in short: as §1
[15] = Cytotoxicity against human MEXF 276L cells after 4 days by modified propidium iodide staining-based fluorescence assay; details: MEXF276L, 96 h; in short: as §1
[16] = Cytotoxicity against human LXFL 1121L cells after 4 days by modified propidium iodide staining-based fluorescence assay; details: 96 h; in short: as §1
[17] = Cytotoxicity against human MEXF 520L cells after 4 days by modified propidium iodide staining-based fluorescence assay; details: 96 h; in short: as §1
[18] = Cytotoxicity against human LXFA 629L cells after 4 days by modified propidium iodide staining-based fluorescence assay; details: 96 h; in short: as §1
[19] = system: CWR22R; experiment: Cytotoxicity against human 22Rv1 cells after 4 days by modified propidium iodide staining-based fluorescence assay; details: 22Rv1, 96 h; in short: as §1
[20] = system: LNCaP; experiment: Cytotoxicity against human LNCAP cells after 4 days by modified propidium iodide staining-based fluorescence assay; details: 96 h; in short: as §1
[21] = system: OVCAR-3; experiment: Cytotoxicity against human OVCAR-3 cells after 4 days by modified propidium iodide staining-based fluorescence assay; details: OVCAR-3, 96 h; in short: as §1
[22] = Cytotoxicity against human 1657L cells after 4 days by modified propidium iodide staining-based fluorescence assay; details: 96 h; in short: as §1
[23] = system: SF-268; experiment: Cytotoxicity against human SF268 cells after 4 days by modified propidium iodide staining-based fluorescence assay; details: SF-268, 96 h; in short: as §1
[24] = Cytotoxicity against human BXF 1218L cells after 4 days by modified propidium iodide staining-based fluorescence assay; details: 96 h; in short: as §1
[25] = system: NCI-H460; experiment: Cytotoxicity against human H460 cells after 4 days by modified propidium iodide staining-based fluorescence assay; details: NCI-H460, 96 h; in short: as §1
[26] = Cytotoxicity against human LXFA 526L cells after 4 days by modified propidium iodide staining-based fluorescence assay; details: 96 h; in short: as §1
[27] = Cytotoxicity against human UXF 1138L cells after 4 days by modified propidium iodide staining-based fluorescence assay; details: 96 h; in short: as §1
[28] = Cytotoxicity against human 899L cells after 4 days by modified propidium iodide staining-based fluorescence assay; details: 96 h; in short: as §1
[29] = system: HT-29; experiment: Cytotoxicity against human HT-29 cells after 4 days by modified propidium iodide staining-based fluorescence assay; details: HT-29, 96 h; in short: as §1

Cn1cc(-c2cc(-c3cn(C)c4ccccc34)on2)c2ccccc21
IC50 [1]: 5.1 µg/mL (≈ 15.6 µM) | IC50 [2]: 38.7 µg/mL (≈ 118 µM) | IC50 [3]: 18.3 µg/mL (≈ 55.9 µM) | IC50 [4]: 40.6 µg/mL (≈ 124 µM) | IC50 [5]: 29.3 µg/mL (≈ 89.5 µM) | IC50 [6]: 29.5 µg/mL (≈ 90.1 µM) | IC50 [7]: 18.7 µg/mL (≈ 57.1 µM) | IC50 [8]: 37.8 µg/mL (≈ 115 µM) | IC50 [9]: 28.1 µg/mL (≈ 85.8 µM) | IC50 [10]: 7.2 µg/mL (≈ 22 µM) | IC50 [11]: 24.2 µg/mL (≈ 73.9 µM) | IC50 [12]: 21.5 µg/mL (≈ 65.7 µM) | IC50 [13]: 8.8 µg/mL (≈ 26.9 µM) | IC50 [14]: 28.8 µg/mL (≈ 88 µM) | IC50 [15]: 13.3 µg/mL (≈ 40.6 µM) | IC50 [16]: 21 µg/mL (≈ 64.1 µM) | IC50 [17]: 24.1 µg/mL (≈ 73.6 µM) | IC50 [18]: 4.2 µg/mL (≈ 12.8 µM) | IC50 [19]: 14.1 µg/mL (≈ 43.1 µM) | IC50 [20]: 11.5 µg/mL (≈ 35.1 µM) | IC50 [21]: 11.1 µg/mL (≈ 33.9 µM) | IC50 [22]: 29.9 µg/mL (≈ 91.3 µM) | IC50 [23]: 24.6 µg/mL (≈ 75.1 µM) | IC50 [24]: 20 µg/mL (≈ 61.1 µM) | IC50 [25]: 18.4 µg/mL (≈ 56.2 µM) | IC50 [26]: 11.5 µg/mL (≈ 35.1 µM) | IC50 [27]: 4.8 µg/mL (≈ 14.7 µM) | IC50 [28]: 14.9 µg/mL (≈ 45.5 µM) | IC50 [29]: 32.7 µg/mL (≈ 99.9 µM)

Source: ChEMBL document CHEMBL1165947, “Synthesis and antitumor activity of 2,5-bis(3'-indolyl)-furans and 3,5-bis(3'-indolyl)-isoxazoles, nortopsentin analogues” (Bioorg Med Chem, 2010)
